Assay results pooled from the literature.
ESR1: Estrogen receptor (ESR1, Homo sapiens, UniProt P03372)
CA14: Carbonic anhydrase 14 (CA14, Homo sapiens, UniProt Q9ULX7)
OPRL1: Nociceptin receptor (OPRL1, Homo sapiens, UniProt P41146)
PIK3C3: Phosphatidylinositol 3-kinase catalytic subunit type 3 (PIK3C3, Homo sapiens, UniProt Q8NEB9)
nupG: nupG (Escherichia coli, UniProt P0AFF4)

Compound	target	assay	conditions	quantity	result
COc1ccccc1/C=C/C(=O)NC(=S)Nc1ccc(S(=O)(=O)N(C)c2ccccc2)cc1	G-protein coupled receptor 55 (GPR55, Homo sapiens, UniProt Q9Y2T6)	β-arrestin recruitment, agonist	–	EC50	300 nM
C[C@H]1Oc2cc(cnc2N)-c2c(nn(C)c2C#N)CN(C)C(=O)c2ccc(F)cc21	Mitogen-activated protein kinase kinase kinase 13 (MAP3K13, Homo sapiens, UniProt O43283)	cell-free assay	lysate	Ki	32.7 nM
O=c1ccn([C@@H]2O[C@H](COP(=O)(O)OP(=O)(O)O[C@H]3OC[C@@H](O)[C@H](O)[C@H]3O)[C@@H](O)[C@H]2O)c(=O)[nH]1	UDP-glucose 6-dehydrogenase (UGDH, Homo sapiens, UniProt O60701)	enzyme activity, inhibitor	–	Ki	180 nM
C[C@]12CCC3=C4CCC(=O)C=C4CC[C@H]3[C@@H]1CC[C@@]2(O)CC#N	ESR1	reporter gene, agonist	–	EC50	> 25000 nM
Cc1occc(=S)c1O	CA14	enzyme activity, inhibitor, stopped-flow	–	Ki	6700 nM
CNc1nc(C#Cc2ccc(Cl)s2)nc2c1ncn2[C@H]1[C@H](O)[C@H](O)[C@]2(C(=O)OCc3ccccc3)C[C@H]12	OPRL1	ligand displacement, radioligand	–	Ki	> 10000 nM
Cc1nc(NC(=O)N2CCC[C@H]2C(N)=O)sc1-c1ccnc(C(C)(C)C(F)(F)F)c1	PIK3C3	binding, competition with immobilised ligand	–	Kd	24500 nM
Cc1cc(Nc2cc3ncccc3c(N[C@@H]3C[C@H]4CC[C@@H](C3)N4CCC#N)n2)n[nH]1	Death-associated protein kinase 3 (DAPK3, Homo sapiens, UniProt O43293)	binding, competition with immobilised ligand	–	Kd	19 nM
C[C@]12CC[C@H](O)CC1=CC[C@@H]1[C@@H]2CC[C@]2(C)C(c3cccnc3)=CC[C@@H]12	ESR1	ligand displacement in cells, radioligand	–	Ki	390 nM
CNCC[C@@H](Oc1ccccc1CCCF)c1ccccc1	Norepinephrine transporter (Slc6a2, Rattus norvegicus, UniProt Q9WTR4)	ligand displacement, radioligand	cell membranes	Ki	23 nM
CCC(S)C(C)CO (centres unmarked)	OR2M3 (Homo sapiens, UniProt Q8NG83)	cAMP, agonist, luciferase	–	EC50	1400 nM
CCC(=O)N1CCC(C(=O)NCC(=O)N2CCN(c3nc(-c4cnc(N)nc4C(F)F)nc(N4CCOCC4)n3)CC2)CC1	PIK3C3	binding, competition with immobilised ligand	–	Kd	100 nM
CC1Cc2ccccc2N1C(=O)NCCCCN(C)[C@@H]1Cc2cccc3[nH]c(=O)n(c23)C1 (mixture of isomers)	5-hydroxytryptamine receptor 1A (HTR1A, Homo sapiens, UniProt P08908)	ligand displacement, radioligand	–	Ki	23.7 nM
Cc1cn([C@H]2C[C@H](O)[C@@H](CO)O2)c(=O)[nH]c1=O	nupG	binding, ITC	–	Kd	162000 nM
CCOCc1nc(O)c(-c2nnc(Cc3ccc(Cl)cn3)o2)c(O)c1-c1c(OC)cccc1OC	Apelin receptor (APLNR, Homo sapiens, UniProt P35414)	cell-free assay, radioligand	–	Kd	0.15 nM
CCCOc1cccc2nc(N)n(Cc3ccc(Cl)c(Cl)c3)c12	Pteridine reductase (PTR1, Trypanosoma brucei brucei, UniProt O76290)	enzyme activity, inhibitor, absorbance	–	Ki	50 nM
CCOC(=O)[C@@]12C[C@@H]1[C@@H](n1ccc3c(NC)nc(C#Cc4ccccc4)nc31)[C@H](O)[C@@H]2O	OPRL1	ligand displacement, radioligand	–	Ki	> 10000 nM
Nc1ncnc2c1ncn2[C@@H]1O[C@H](CO)[C@@H](O)[C@H]1O	nupG	binding, ITC	–	Kd	99700 nM
On1ccccc1=S	CA14	enzyme activity, inhibitor, stopped-flow	–	Ki	7100 nM
C=CC(=O)N1CCC(C(=O)N(C)CC(=O)N2CCN(c3nc(-c4cnc(N)nc4C(F)F)nc(N4CCOCC4)n3)CC2)CC1	PIK3C3	binding, competition with immobilised ligand	–	Kd	275 nM
